# Test results reported in ChEMBL document CHEMBL4725329, “Anti-proliferative potential of triphenyl substituted pyrimidines against MDA-MB-231, HCT-116 and HT-29 cancer cell lines” (Bioorg Med Chem Lett, 2020).
# Experiments:
# [1] = test system: HCT-116; test: Antiproliferative activity against human HCT-116 cells assessed as inhibition of cell proliferation measured after 48 hrs by MTT assay; type: functional, cell-based; details: HCT-116, 48 h
# In short: (§1)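 Cells were exposed to test compounds at 1, 5, 10 and 25 µM for 48 h, with each concentration run in triplicate. Untreated cells served as control. Cell viability was measured and IC₅₀ values were derived as mean ± SD of three independent experiments.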
# [2] = test system: HT-29; test: Antiproliferative activity against human HT-29 cells assessed as inhibition of cell proliferation measured after 48 hrs by MTT assay; type: functional, cell-based; details: HT-29, 48 h; in short: as §1
# [3] = test system: MDA-MB-231; test: Antiproliferative activity against human MDA-MB-231 cells assessed as inhibition of cell proliferation measured after 48 hrs by MTT assay; type: functional, cell-based; details: MDA-MB-231, 48 h; in short: as §1
# [4] = molecular target: T1, Tubulin (Homo sapiens) (UniProt P68371+Q9H4B7+P0DPH7+P68366+Q13509+Q71U36+P04350+Q3ZCM7+P07437+P68363+Q9BQE3+Q6PEY2+Q13885+Q9BVA1+Q9BUF5); test: Inhibition of tubulin polymerization in human HCT-116 cells assessed as cell cycle arrest at G2/M phase at 12.5 uM measured after 24 hrs by propidium iodide staining based analysis; design: scale not given: the % may be the effect or the level left
# [5] = test system: HCT-116; test: Induction of apoptosis in human HCT-116 cells assessed as early apoptotic cells at 5 uM measured after 24 hrs by annexin-V/FITC staining based flow cytometry analysis (reference value: 0.3 %); type: functional
# [6] = molecular target: T1, Tubulin (Homo sapiens); test: Inhibition of tubulin polymerization in human HCT-116 cells assessed as cell cycle arrest at G1/G0 phase at 12.5 uM measured after 24 hrs by propidium iodide staining based analysis; design: scale not given: the % may be the effect or the level left
# [7] = test system: HCT-116; test: Induction of apoptosis in human HCT-116 cells assessed as live cells at 5 uM measured after 24 hrs by annexin-V/FITC staining based flow cytometry analysis (reference value: 97.1 %); type: functional
# [8] = test system: HCT-116; test: Induction of apoptosis in human HCT-116 cells assessed as late apoptotic cells at 5 uM measured after 24 hrs by annexin-V/FITC staining based flow cytometry analysis (reference value: 2.4 %); type: functional
# [9] = test system: HCT-116; test: Induction of apoptosis in human HCT-116 cells assessed as necrotic cells at 5 uM measured after 24 hrs by annexin-V/FITC staining based flow cytometry analysis (reference value: 0.2 %); type: functional
smiles,measurement,setting,value
COc1cc(-c2cc(-c3ccc(C)cc3)nc(-c3ccccc3)n2)cc(OC)c1OC,IC50,[1],15.7 µM
same,IC50,[2],> 25 µM
same,IC50,[3],5.11 µM
COc1cc(-c2cc(-c3ccc(O)cc3)nc(-c3ccccc3)n2)cc(OC)c1OC,IC50,[1],11.8 µM
same,IC50,[2],11.3 µM
same,IC50,[3],1.6 µM
COc1cc(-c2cc(-c3cccc(O)c3)nc(-c3ccccc3)n2)cc(OC)c1OC,IC50,[1],20.4 µM
same,IC50,[2],> 25 µM
same,IC50,[3],1.99 µM
COc1cc(-c2cc(-c3ccc(N)cc3)nc(-c3ccccc3)n2)cc(OC)c1OC,IC50,[1],12.3 µM
same,IC50,[2],> 25 µM
same,IC50,[3],1.01 µM
COc1cc(-c2cc(-c3cccc4ccccc34)nc(-c3ccccc3)n2)cc(OC)c1OC,IC50,[1],4.93 µM
same,Activity,[4],8.1%
same,Activity,[5],26.4%
same,Activity,[6],78.5%
same,Activity,[7],23.7%
same,IC50,[2],4.73 µM
same,Activity,[8],49.6%
same,IC50,[3],3.24 µM
same,Activity,[9],0.3%
COc1cc(-c2cc(-c3cccs3)nc(-c3ccccc3)n2)cc(OC)c1OC,IC50,[1],17 µM
same,IC50,[2],> 25 µM
same,IC50,[3],5.11 µM
COc1cc(-c2cc(-c3cccc([N+](=O)[O-])c3)nc(-c3ccccc3)n2)cc(OC)c1OC,IC50,[1],> 25 µM
same,IC50,[2],> 25 µM
same,IC50,[3],2.44 µM
COc1ccc(-c2cc(-c3cc(OC)c(OC)c(OC)c3)nc(-c3ccccc3)n2)c(OC)c1,IC50,[1],> 25 µM
same,IC50,[2],> 25 µM
same,IC50,[3],1.44 µM
COc1cc(-c2cc(-c3ccc(Cl)cc3)nc(-c3ccccc3)n2)cc(OC)c1OC,IC50,[1],7.98 µM
same,IC50,[2],6.23 µM
same,IC50,[3],> 25 µM
COc1ccc(-c2cc(-c3cc(OC)c(OC)c(OC)c3)nc(-c3ccccc3)n2)cc1,IC50,[1],4.78 µM
same,Activity,[4],88.8%
same,Activity,[5],22.5%
same,Activity,[6],5.6%
same,Activity,[7],28.3%
same,IC50,[2],4.23 µM
same,Activity,[8],48.3%
same,IC50,[3],3.39 µM
same,Activity,[9],0.9%
COc1cc(-c2cc(-c3ccc(O)cc3O)nc(-c3ccccc3)n2)cc(OC)c1OC,IC50,[1],5.89 µM
same,Activity,[4],79.5%
same,Activity,[5],35.4%
same,Activity,[6],11.3%
same,Activity,[7],28.7%
same,IC50,[2],4.96 µM
same,Activity,[8],35.2%
same,IC50,[3],0.81 µM
same,Activity,[9],0.6%
COc1cc(-c2cc(-c3ccc(Br)cc3)nc(-c3ccccc3)n2)cc(OC)c1OC,IC50,[1],4.32 µM
same,IC50,[2],3.17 µM
same,IC50,[3],> 25 µM
COc1cc(-c2cc(-c3ccccc3)nc(-c3ccccc3)n2)cc(OC)c1OC,IC50,[1],9.95 µM
same,IC50,[2],7.93 µM
same,IC50,[3],5.87 µM
COc1cc2c(c(OC)c1OC)-c1ccc(OC)c(=O)cc1[C@@H](NC(C)=O)CC2 [COLCHICINE],IC50,[1],5.13 µM
same,Activity,[5],1.9%
same,Activity,[7],38.8%
same,IC50,[2],5.19 µM
same,Activity,[8],56.4%
same,IC50,[3],0.93 µM
same,Activity,[9],2.9%
